ChEMBL document CHEMBL2424619, “Small-molecule ligands of methyl-lysine binding proteins: optimization of selectivity for L3MBTL3” (J Med Chem, 2013)

What was measured:
[1] = molecular target: T1, Lethal(3)malignant brain tumor-like protein 3 (Homo sapiens, UniProt Q96JM7); test: Inhibition of L3MBTL3 (unknown origin) using H4K20me2 as substrate after 30 mins by LNCE-TR-FRET assay
T1 sequence (Q96JM7 whole entry): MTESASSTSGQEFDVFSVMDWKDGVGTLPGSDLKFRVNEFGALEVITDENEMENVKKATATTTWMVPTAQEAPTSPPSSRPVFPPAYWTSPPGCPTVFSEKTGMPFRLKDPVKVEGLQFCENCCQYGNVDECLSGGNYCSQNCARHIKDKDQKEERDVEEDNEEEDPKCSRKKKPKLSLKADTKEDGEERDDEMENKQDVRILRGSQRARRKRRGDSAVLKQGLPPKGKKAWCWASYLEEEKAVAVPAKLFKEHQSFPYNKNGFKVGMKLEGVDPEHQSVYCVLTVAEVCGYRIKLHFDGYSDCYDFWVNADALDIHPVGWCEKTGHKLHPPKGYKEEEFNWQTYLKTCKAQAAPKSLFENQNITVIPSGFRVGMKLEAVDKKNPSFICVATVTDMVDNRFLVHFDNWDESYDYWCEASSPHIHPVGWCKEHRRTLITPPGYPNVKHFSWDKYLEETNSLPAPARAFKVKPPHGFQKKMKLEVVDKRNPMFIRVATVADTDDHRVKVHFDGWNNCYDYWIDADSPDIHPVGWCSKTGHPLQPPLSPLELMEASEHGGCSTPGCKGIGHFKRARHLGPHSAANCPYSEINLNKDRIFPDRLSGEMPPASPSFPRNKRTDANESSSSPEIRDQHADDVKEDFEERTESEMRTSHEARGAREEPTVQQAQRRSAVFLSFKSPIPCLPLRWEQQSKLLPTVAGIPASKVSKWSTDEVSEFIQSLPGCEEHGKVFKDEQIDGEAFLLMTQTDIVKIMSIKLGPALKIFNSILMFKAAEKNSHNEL

[2] = molecular target: T2, Chromobox protein homolog 7 (Homo sapiens, UniProt O95931); test: Inhibition of CBX7 (unknown origin) after 30 mins by AlphaScreen assay
T2 sequence (O95931 whole entry): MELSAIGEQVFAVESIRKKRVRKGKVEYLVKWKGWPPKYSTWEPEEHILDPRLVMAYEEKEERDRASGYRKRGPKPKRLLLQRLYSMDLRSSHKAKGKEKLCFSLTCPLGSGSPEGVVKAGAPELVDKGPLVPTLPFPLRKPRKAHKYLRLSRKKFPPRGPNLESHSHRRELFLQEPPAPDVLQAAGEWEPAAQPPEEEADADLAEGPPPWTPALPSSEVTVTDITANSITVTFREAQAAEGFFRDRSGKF
Outline: (§1)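 AlphaScreen competition with histone peptide. Compounds in 3-fold, 10-point dilutions, top 10 or 30 μM; buffer 20 mM Tris pH 8.0, 25 mM NaCl, 2 mM DTT, 0.05% Tween-20. Protein-peptide mix 30 min RT, then streptavidin donor plus nickel-chelate acceptor beads (GST acceptor beads for GST-tagged PHF23, JARID1A) 30 min RT dark. Protein-free His6-biotin peptide counterscreen.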

[3] = molecular target: Lysine-specific demethylase 5A (Homo sapiens, UniProt P29375); test: Inhibition of JARID1A (unknown origin) after 30 mins by AlphaScreen assay
Outline: as §1, with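 “dark. […]” for “dark.”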

[4] = molecular target: T3, Lethal(3)malignant brain tumor-like protein 4 (Homo sapiens, UniProt Q8NA19); test: Inhibition of L3MBTL4 (unknown origin) after 30 mins by AlphaScreen assay; outline: as §1
T3 sequence (Q8NA19 whole entry): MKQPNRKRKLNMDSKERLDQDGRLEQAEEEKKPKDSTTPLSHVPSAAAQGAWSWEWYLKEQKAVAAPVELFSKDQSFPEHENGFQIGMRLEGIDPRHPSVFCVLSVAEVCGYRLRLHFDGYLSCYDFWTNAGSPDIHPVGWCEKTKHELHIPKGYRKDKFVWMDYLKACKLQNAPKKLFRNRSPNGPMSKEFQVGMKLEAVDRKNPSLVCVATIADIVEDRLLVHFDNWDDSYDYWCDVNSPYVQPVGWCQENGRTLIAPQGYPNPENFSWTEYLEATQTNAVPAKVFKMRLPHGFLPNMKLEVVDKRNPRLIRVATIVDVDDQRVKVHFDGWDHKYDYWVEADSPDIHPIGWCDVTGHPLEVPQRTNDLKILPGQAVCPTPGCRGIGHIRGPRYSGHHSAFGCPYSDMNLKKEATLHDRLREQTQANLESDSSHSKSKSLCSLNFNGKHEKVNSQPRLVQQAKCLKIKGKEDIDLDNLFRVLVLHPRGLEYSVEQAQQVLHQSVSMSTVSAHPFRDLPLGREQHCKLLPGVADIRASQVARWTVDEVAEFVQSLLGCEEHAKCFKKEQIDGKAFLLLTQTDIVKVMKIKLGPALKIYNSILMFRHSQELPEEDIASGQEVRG

TP53-binding protein 1 = TP53-binding protein 1 (Homo sapiens, UniProt Q12888); test: Inhibition of 53BP1 (unknown origin) after 30 mins by AlphaScreen assay
Outline: as §1, with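 “dark. […]” for “dark.”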

[5] = molecular target: T1, Lethal(3)malignant brain tumor-like protein 3; test: Inhibition of L3MBTL3 (unknown origin) after 30 mins by AlphaScreen assay; outline: as §1

Chain of TP53-binding protein 1 (Q12888 whole entry): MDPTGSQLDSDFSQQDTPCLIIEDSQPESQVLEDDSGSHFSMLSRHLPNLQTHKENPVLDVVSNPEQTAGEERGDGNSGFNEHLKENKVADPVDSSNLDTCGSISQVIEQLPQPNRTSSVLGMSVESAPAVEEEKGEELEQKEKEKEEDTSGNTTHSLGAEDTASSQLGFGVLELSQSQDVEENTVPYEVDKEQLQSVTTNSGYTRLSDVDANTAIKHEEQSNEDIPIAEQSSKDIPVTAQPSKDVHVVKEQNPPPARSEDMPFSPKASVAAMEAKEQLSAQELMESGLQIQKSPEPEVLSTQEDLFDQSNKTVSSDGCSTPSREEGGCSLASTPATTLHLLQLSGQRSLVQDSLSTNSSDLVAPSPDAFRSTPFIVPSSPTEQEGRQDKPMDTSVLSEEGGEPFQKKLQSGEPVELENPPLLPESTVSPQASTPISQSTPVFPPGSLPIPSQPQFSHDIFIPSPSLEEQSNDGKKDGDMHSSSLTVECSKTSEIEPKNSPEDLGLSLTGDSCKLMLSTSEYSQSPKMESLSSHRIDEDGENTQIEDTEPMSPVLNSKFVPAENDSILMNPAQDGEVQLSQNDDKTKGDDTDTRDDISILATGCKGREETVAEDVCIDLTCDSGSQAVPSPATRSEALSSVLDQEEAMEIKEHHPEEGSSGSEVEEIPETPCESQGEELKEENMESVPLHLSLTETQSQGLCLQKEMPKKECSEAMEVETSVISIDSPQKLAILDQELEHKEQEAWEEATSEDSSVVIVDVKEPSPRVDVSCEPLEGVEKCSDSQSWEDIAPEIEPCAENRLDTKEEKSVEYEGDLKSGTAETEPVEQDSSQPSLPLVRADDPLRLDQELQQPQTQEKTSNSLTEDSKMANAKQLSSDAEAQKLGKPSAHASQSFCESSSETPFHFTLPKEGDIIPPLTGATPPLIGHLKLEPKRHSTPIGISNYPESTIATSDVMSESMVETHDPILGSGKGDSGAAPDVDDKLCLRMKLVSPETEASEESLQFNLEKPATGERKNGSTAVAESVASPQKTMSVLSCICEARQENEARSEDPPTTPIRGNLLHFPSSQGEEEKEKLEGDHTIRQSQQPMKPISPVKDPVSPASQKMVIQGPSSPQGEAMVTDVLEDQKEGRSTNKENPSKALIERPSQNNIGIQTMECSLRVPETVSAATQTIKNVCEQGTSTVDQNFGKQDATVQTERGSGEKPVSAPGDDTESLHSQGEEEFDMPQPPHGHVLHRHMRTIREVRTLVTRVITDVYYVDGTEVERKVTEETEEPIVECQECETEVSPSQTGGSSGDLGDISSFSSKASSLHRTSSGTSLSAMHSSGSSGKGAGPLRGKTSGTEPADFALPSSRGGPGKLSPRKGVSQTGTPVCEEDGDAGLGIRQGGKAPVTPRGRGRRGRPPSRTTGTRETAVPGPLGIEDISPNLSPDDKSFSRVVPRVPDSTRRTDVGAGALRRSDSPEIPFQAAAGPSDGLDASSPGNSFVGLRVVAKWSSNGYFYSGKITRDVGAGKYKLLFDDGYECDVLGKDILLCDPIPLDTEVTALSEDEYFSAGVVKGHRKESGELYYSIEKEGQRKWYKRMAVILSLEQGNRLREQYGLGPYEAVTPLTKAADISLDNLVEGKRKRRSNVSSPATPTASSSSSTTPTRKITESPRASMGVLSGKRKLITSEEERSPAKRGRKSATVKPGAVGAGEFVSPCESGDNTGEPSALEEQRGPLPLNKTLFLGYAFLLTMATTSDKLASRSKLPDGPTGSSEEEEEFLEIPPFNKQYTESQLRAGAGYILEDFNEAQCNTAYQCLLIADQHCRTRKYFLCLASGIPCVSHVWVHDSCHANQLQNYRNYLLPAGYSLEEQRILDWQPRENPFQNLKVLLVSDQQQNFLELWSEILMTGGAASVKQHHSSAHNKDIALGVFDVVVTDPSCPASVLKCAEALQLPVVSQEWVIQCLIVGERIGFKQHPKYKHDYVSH
Chain of Lysine-specific demethylase 5A (P29375 whole entry): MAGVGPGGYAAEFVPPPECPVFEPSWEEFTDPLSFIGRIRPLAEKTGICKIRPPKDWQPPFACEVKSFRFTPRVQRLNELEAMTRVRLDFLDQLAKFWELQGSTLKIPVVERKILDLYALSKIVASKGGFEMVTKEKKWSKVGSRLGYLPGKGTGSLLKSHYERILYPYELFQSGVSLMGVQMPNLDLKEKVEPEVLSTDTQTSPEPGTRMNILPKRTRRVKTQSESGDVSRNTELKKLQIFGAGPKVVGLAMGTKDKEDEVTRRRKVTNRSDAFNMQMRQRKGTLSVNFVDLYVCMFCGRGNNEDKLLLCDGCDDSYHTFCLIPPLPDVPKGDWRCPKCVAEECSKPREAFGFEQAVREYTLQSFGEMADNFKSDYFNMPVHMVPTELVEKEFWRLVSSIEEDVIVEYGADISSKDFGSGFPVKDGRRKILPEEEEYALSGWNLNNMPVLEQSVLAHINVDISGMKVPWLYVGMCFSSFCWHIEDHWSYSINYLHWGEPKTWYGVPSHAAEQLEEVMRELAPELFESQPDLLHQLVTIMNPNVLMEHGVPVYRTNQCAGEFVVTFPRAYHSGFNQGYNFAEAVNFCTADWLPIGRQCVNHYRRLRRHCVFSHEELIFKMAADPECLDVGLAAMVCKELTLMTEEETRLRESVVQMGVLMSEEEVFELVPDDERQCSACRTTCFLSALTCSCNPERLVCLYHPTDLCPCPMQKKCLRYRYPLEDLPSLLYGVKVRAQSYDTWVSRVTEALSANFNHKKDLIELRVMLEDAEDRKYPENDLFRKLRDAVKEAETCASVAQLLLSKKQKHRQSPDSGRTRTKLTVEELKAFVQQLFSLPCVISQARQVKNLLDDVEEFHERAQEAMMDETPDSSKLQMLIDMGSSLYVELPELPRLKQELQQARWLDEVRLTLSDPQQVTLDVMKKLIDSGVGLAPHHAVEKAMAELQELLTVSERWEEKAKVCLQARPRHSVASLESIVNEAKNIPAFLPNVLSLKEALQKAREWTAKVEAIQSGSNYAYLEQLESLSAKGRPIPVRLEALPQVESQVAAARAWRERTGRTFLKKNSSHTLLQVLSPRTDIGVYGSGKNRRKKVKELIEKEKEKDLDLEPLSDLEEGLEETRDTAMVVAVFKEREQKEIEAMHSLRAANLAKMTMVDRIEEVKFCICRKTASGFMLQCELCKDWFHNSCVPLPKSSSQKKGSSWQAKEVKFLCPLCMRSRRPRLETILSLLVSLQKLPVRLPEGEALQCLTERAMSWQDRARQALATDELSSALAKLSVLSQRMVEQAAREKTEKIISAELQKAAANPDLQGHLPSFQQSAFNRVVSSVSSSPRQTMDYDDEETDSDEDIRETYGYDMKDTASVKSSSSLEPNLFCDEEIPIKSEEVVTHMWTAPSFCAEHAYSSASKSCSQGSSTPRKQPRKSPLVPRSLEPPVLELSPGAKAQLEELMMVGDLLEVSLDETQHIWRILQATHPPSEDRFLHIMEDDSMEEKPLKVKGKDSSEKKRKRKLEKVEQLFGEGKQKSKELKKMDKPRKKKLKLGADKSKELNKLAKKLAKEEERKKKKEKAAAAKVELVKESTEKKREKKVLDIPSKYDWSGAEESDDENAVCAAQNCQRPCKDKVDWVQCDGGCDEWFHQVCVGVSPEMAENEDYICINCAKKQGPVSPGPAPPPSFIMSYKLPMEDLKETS

| Structure (SMILES) | IC50 [2] [µM] | IC50 [3] [µM] | IC50 (TP53-binding protein 1) [µM] | IC50 [1] [µM] | IC50 [4] [µM] | IC50 [5] [µM] |
| --- | --- | --- | --- | --- | --- | --- |
| O=C(c1ccc(C(=O)N2CCC3(CCNC3)CC2)cc1)N1CCC(N2CCCC2)CC1 | > 10 | > 10 | > 10 | 0.62 | > 10 | 0.56 |
| CCN1Cc2ccc(NC(=O)c3ccc(C(=O)N4CCC(N5CCCC5)CC4)cc3)cc2C1 | > 10 | > 10 | > 10 | 0.35 | > 10 | 0.37 |
| O=C(c1ccc(C(=O)N2CCC3(CCNC3)C2)cc1)N1CCC(N2CCCC2)CC1 (stereo not given) | > 10 | > 10 | > 10 | 2.2 | > 10 | 1.8 |
| O=C(c1ccc(C(=O)N2CCC(N3CCCC3)CC2)c(C(=O)N2CCC(N3CCCC3)CC2)c1)N1CCC(N2CCCC2)CC1 | > 10 | > 10 | 7.9 | 0.11 | > 10 | 0.12 |
| O=C(c1ccc(C(=O)N2CC3CNCC3C2)cc1)N1CCC(N2CCCC2)CC1 (stereo not given) | > 10 | > 10 | > 10 | 3.5 | > 10 | 3.1 |
| CN(C)C1CCN(C(=O)c2ccc(C(=O)N3CCC(N4CCCC4)CC3)cc2)CC1 | > 10 | > 10 | > 10 | 0.18 | > 10 | 0.31 |
| CN(C)C1CCN(C(=O)c2ccc(C(=O)N3CCC(N(C)C)CC3)cc2)CC1 | > 10 | > 10 | > 10 | 8 | > 10 | > 10 |
| O=C(c1ccc(C(=O)N2CCC(N3CCCC3)CC2)c(-c2ccccc2)c1)N1CCC(N2CCCC2)CC1 | > 10 | > 10 | > 10 | 0.061 | > 10 | 0.066 |
| O=C(c1ccc(C(=O)N2CCC(N3CCCC3)CC2)c(Oc2ccccc2)c1)N1CCC(N2CCCC2)CC1 | > 10 | > 10 | > 10 | 0.053 | > 10 | 0.058 |
| O=C(c1ccc(C(=O)N2CCC(N3CCCC3)CC2)c2ccccc12)N1CCC(N2CCCC2)CC1 | > 10 | > 10 | 10.7 | 0.043 | > 10 | 0.072 |
| O=C(c1ccc(C(=O)N2CCC(N3CCCC3)CC2)cc1)N1CCC(C2CCCN2)CC1 (stereo not given) | > 10 | > 10 | > 10 | 0.092 | > 10 | 0.12 |
| O=C(NCCCN1CCCC1)c1ccc(C(=O)N2CCC(N3CCCC3)CC2)cc1 | > 10 | > 10 | > 10 | 0.34 | > 10 | 0.68 |

Further lines, with some results ahead:

| IC50 [2] [µM] | IC50 [3] [µM] | IC50 (TP53-binding protein 1) [µM] | Structure (SMILES) | IC50 [1] [µM] | IC50 [4] [µM] | IC50 [5] [µM] |
| --- | --- | --- | --- | --- | --- | --- |
| > 10 | > 10 | > 10 | O=C(c1ccc(CN2CCC(N3CCCC3)CC2)cc1)N1CCC(N2CCCC2)CC1 | 0.13 | > 10 | 0.14 |
| > 10 | > 10 | > 10 | C[N+]1(C2CCN(C(=O)c3ccc(C(=O)N4CCC(N5CCCC5)CC4)cc3)CC2)CCCC1 | 0.081 | > 10 | 0.14 |
| > 10 | > 10 | > 10 | O=C(c1ccc(C(=O)N2CCC(N3CCCC3)CC2)c(Br)c1)N1CCC(N2CCCC2)CC1 | 0.074 | > 10 | 0.12 |
| > 10 | > 10 | > 10 | O=C(c1ccc(C(=O)N2CCC(N3CCCCC3)CC2)cc1)N1CCC(N2CCCCC2)CC1 | > 10 | > 10 | > 10 |
| > 10 | > 10 | > 10 | O=C(c1ccc(C(=O)N2CCC(N3CCCC3)CC2)s1)N1CCC(N2CCCC2)CC1 | 0.068 | > 10 | 0.096 |
| > 10 | > 10 | > 10 | O=C(c1ccc(C(=O)N2CCC(N3CCCC3)C2)cc1)N1CCC(N2CCCC2)CC1 (stereo not given) | 0.22 | > 10 | 0.25 |
| > 10 | > 10 | > 10 | O=C(c1ccc(C(=O)N2CCC(N3CCC3)CC2)cc1)N1CCC(N2CCC2)CC1 | 0.35 | > 10 | 0.4 |
| > 10 | > 10 | > 10 | O=C(c1ccc(S(=O)(=O)N2CCC(N3CCCC3)CC2)cc1)N1CCC(N2CCCC2)CC1 | 0.097 | > 10 | 0.099 |
| > 10 | > 10 | > 10 | O=C(c1ccc(C(=O)N2CCCC(N3CCCC3)CC2)cc1)N1CCCC(N2CCCC2)CC1 (stereo not given) | 0.11 | > 10 | 0.11 |
| > 10 | > 10 | > 10 | O=C(c1ccc2cc(C(=O)N3CCC(N4CCCC4)CC3)ccc2c1)N1CCC(N2CCCC2)CC1 | 0.45 | > 10 | 0.69 |
| > 10 | > 10 | 4.7 | O=C(c1ccccc1C(=O)N1CCC(N2CCCC2)CC1)N1CCC(N2CCCC2)CC1 | 0.35 | > 10 | 1.1 |
| > 10 | > 10 | > 10 | O=C(c1ccc(C(=O)N2CC3CCC(C2)C3N2CCCC2)cc1)N1CCC(N2CCCC2)CC1 (stereo not given) | 0.092 | > 10 | 0.16 |
| > 10 | > 10 | > 10 | O=C(c1ccc(C(=O)N2CCC(N3CCCC3)CC2)cc1)N1CCCC(N2CCCC2)CC1 (stereo not given) | 0.074 | > 10 | 0.096 |
